Arr AP2 block: inhibitors of human beta-arrestin and AP2 interaction | FITC-arrestin peptide / GST-AP2 beads, flow cytometry; AP2 beta2 appendage carries R879A mutation | inhibition, % at 10 µM | 340,000 compounds, 0.31% hits | AID 504490;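 active = inhibition above a set limit, near 3 SD of compounds lacking own fluorescence, cut at about 54% in these data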
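Assay system: GST-AP2 R879A bound to glutathione beads, E. coli-expressed; Medium: PBS with 0.05% Tween 20 and 0.1% BSA; Also added: fluorescein-tagged arrestin peptide at 50 nM final; Timing: 12 min plus 1 h, RT; Measured by: flow cytometry, FL1 (488/535 nm); Evaluation: percent drop in bead-associated FITC signal.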
Pemphigus Ab inh: human desmoglein-3 autoantibody binding inhibition | P32926 | DSG3-coupled beads, scFv-anti-DSG3-GFP binding, flow cytometry; hits give low values | binding (percent of control), % at 10 µM | 310,000 compounds, 0.48% hits | AID 588358;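 active = binding more than 3 SD below its plate's average and above zero; inconclusive = below that plate limit but binding exactly zero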;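 note: hits lower antibody fragment binding to DSG3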
Neddyl block: blocks human cullin neddylation. P61081+Q13564. AID 651699. inhibition, % at 25 µM. TR-FRET cullin neddylation, biochemical. 360,000 compounds, 0.58% hits; in the data active = inhibition above about 36%
Target sequence (P61081 whole entry, looked up): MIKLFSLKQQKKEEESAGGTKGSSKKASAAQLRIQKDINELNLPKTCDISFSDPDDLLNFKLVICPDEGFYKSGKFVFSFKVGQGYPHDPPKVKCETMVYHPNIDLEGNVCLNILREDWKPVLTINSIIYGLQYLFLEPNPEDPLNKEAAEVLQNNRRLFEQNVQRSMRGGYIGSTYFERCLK
Target sequence (Q13564 whole entry, looked up): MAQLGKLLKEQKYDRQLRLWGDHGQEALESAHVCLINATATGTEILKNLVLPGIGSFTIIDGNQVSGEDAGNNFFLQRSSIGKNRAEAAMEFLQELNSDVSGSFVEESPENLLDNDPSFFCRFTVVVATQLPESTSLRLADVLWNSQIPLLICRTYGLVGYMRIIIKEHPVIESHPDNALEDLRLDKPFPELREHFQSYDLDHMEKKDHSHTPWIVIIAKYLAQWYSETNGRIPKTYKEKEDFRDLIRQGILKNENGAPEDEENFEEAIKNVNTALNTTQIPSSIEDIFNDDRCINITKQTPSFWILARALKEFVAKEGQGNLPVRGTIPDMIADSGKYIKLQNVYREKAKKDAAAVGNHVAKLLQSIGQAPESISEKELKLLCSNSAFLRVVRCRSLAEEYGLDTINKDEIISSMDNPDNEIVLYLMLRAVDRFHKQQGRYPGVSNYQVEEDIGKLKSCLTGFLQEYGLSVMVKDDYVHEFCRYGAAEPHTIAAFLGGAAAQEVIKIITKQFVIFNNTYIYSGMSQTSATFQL
Efflux pump inh: blocks antifungal efflux pumps in multiplex yeast assay; S. cerevisiae Candida pump triplex, Nile Red efflux; inhibition, % at 10 µM; 330,000 compounds, 0.44% hits;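 active = plate passing quality check with inhibition over a set limit, or well fluorescence over plate mean plus 4 SD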;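 note: Nile Red retained in pooled yeast measured as flow cytometry median fluorescence; higher means more Nile Red kept so more efflux inhibition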
Neddyl inh conf: confirmation of human cullin neddylation inhibitors; shares compounds with Neddyl block; TR-FRET cullin neddylation biochemical assay; calls only at 25 µM; 1,800 compounds, 13% hits; AID 652217; in the data active = inhibition above about 40%;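 note: neddylation substrate is the cullin 1 ring ligase complex with SKP2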
A number is an active result; . = inactive; ? = inconclusive; / = no result given; + = active, no number. Compounds with a hit are over-represented: about 1.7% of the library has one in this group of screens.

SMILES	Arr AP2 block	Pemphigus Ab inh	Neddyl block	Efflux pump inh	Neddyl inh conf
COc1ccc(NS(=O)(=O)c2cccc(C(=O)N/N=C/c3ccc(O)cc3)c2)cc1	.	.	43	.	.
CC1CCN(c2ccccc2NC(=O)c2cc3ccccc3o2)CC1	.	.	37.4	.	.
CSCc1cc(N(C)c2ccccc2)nc(-c2ccccc2)n1	.	.	.	.	/
O=C(CC1(CC2=NS(=O)(=O)c3ccccc3N2)CCCC1)NCCc1ccccc1	.	.	.	.	/
COc1cccc(NC(=O)C23CCC(C)(C(=O)O2)C3(C)C)c1 (centres undefined)	.	/	.	.	/
Cc1cc(=O)oc2cc(OCC(=O)N3CC(=O)Nc4ccccc43)c(Cl)cc12	.	.	40.3	.	.
Cc1ccccc1-n1nc2c(c1NC(=O)c1ccco1)CS(=O)(=O)C2	.	.	.	.	/
Cc1ccc(C(=O)OCC(=O)Nc2ccc3c(c2)OCCO3)cc1C	.	69	.	/	/
COc1ccc(-c2cc(C(=O)NCCN3CCOCC3)c3ccccc3n2)cc1OC	.	?	.	.	/
Cc1ccc(-c2c(C(=O)N/N=C/c3c[nH]c4ccccc34)nnn2-c2nonc2N)cc1	.	.	49.4	.	.
Cc1cc(C)cc(NC(=O)COC(=O)c2ccc3c(c2)OCCO3)c1	.	.	.	.	/
O=C1CSc2ccc(C(=O)Nc3cccc(S(=O)(=O)Nc4ccc(Br)cc4)c3)cc2N1	.	.	.	.	/
Cc1ccsc1/C=N/Nc1nc(Cl)c(Cl)cc1Cl	.	.	39.2	.	.
CCOCCn1c(N2CCN(c3ccccc3)CC2)nc2c1c(=O)[nH]c(=O)n2C	.	.	.	.	/
O=C(Nc1cccc(N2C(=O)C=CC2=O)c1)c1cccs1	.	.	.	.	/
Cc1ccc2nc(COC(=O)c3ccc(Cl)nc3)cc(=O)n2c1	.	.	.	.	/
CN(CC(=O)Nc1ccccc1Cl)C(=O)COC(=O)c1ccc(C(F)(F)F)cc1	.	.	.	.	/
CC(=O)c1ccc(NC(=S)NCc2cccnc2)cc1	.	.	.	.	/
CC(=O)c1sc(-c2ccc(F)cc2)cc1NS(=O)(=O)c1ccccc1	.	/	40.8	.	.
CC(C)c1cc(C(=O)OCC(=O)N2CCN(C(=O)c3ccco3)CC2)c(O)c(C(C)C)c1	.	?	34.3	.	.
CN(C(=O)CSc1nc(-c2ccccc2)cn1N)C(c1ccccc1)c1ccccc1	.	.	.	.	/
Cc1ccc(S(=O)(=O)[N-]c2nc3ccccc3nc2-n2cc[n+](CCC(C)C)c2)cc1	.	.	44	.	.
CN(C)c1ccc(C(c2ccc(N(C)C)cc2)C(O)c2ccccc2)cc1 (centres undefined)	.	/	.	/	/
COc1ccc(C2CC(c3ccccc3)=NN2C(=O)COC(=O)/C=C/c2ccc(O)c(OC)c2)cc1 (centres undefined)	.	.	44	.	.
COc1ccccc1-c1cc(C(=O)NCCc2ccccc2)no1	.	.	.	.	/
SMILES	Arr AP2 block	Pemphigus Ab inh	Neddyl block	Efflux pump inh	Neddyl inh conf
COc1cccc(C2/C(=C(\O)c3ccc4c(c3)OCCO4)C(=O)C(=O)N2CC2CCCO2)c1 (centres undefined)	.	/	.	.	/
CCOc1cc(/C=C2\SC(=Nc3ccc(F)cc3)N(c3ccc(F)cc3)C2=O)ccc1OCC(=O)O	/	/	/	.	/
CCCc1cc2c(=O)c(-c3ccccn3)c(C)oc2cc1O	.	.	45	.	.
COc1ccc2nc3c(nc2c1)CCCC3	.	.	46.5	.	+
CC(C)(CO)NCC(O)Cn1cc(C=O)c2ccccc21 (centres undefined)	.	.	.	.	/
Nc1nnc(SCc2ccc(Cl)cc2)s1	.	.	.	.	/
NC(=O)CSc1nnc2ccc(-c3ccc(F)cc3)nn12	.	.	39	.	.
CCN(CC(=O)Nc1c(F)cccc1F)C(=O)CCNC(=O)c1ccc([N+](=O)[O-])cc1	.	.	.	.	/
CC(NC(=O)C12CC3CC(CC(O)(C3)C1)C2)c1ccccc1 (centres undefined)	.	.	.	.	/
O=C(N/N=C/c1ccc(N2CCOCC2)cc1)C1CC1	.	.	42.2	.	.
CSc1ncccc1C(=O)OC(C)C(=O)Nc1cccc(S(=O)(=O)N2CCOCC2)c1 (centres undefined)	.	.	.	.	/
CC(C)n1ncc2c(C(=O)NCC(=O)Nc3ccccc3Br)cc(C3CC3)nc21	.	.	40	.	/
O=C(/C=C/c1ccccc1[N+](=O)[O-])N1CCN(c2ccccc2F)CC1	.	.	.	.	/
C=CCOc1c(CNc2cccc(C(=O)O)c2)cccc1OCC	.	.	47.4	.	.
CC(C)(C)n1nnnc1SCC(=O)Nc1nn(-c2ccccc2)nc1C(N)=O	.	.	47.7	.	.
Clc1cccc(N/N=C/c2ccc(N3CCOCC3)s2)c1	/	.	41.5	.	.
COc1ccc(OC)c(NC(=O)c2nc(-c3ccccc3)oc2C)c1	.	83	.	.	/
Cc1sc2nc(CSCC(=O)Nc3ccc(C(=O)N(C)C)cc3)[nH]c(=O)c2c1C	.	/	.	.	/
CNC(=O)N(O)C1N(/N=C/c2ccccc2O)C(=S)SC1(C)C (centres undefined)	.	.	.	.	/
C[C@H](NC(=O)c1cc2cc(Cl)ccc2n1C)C(=O)N[C@@H](Cc1ccccc1)C(=O)O	.	.	.	.	/
Cc1ccc(CNC(=O)c2cc(-c3ccccc3C)nn2CC2CC(c3cccnc3)=NO2)cc1 (centres undefined)	.	.	.	.	/
CC1CCCCC1NC(=O)COC(=O)/C=C/c1ccc2c(c1)OCO2 (centres undefined)	.	.	39	.	.
Cc1ccc(C(=O)N/N=C\c2ccc(-c3ccc(Cl)c(Cl)c3)o2)cn1	.	.	43	.	.
CSCCC(NC(=O)C12CC3CC(CC(C3)C1)C2)C(=O)OCC(=O)c1ccc(Cl)cc1 (centres undefined)	.	/	.	.	/
O=C(O)CC(Cc1ccccc1)C(=O)NCC12CC3CC(CC(C3)C1)C2 (centres undefined)	.	.	.	.	/
SMILES	Arr AP2 block	Pemphigus Ab inh	Neddyl block	Efflux pump inh	Neddyl inh conf
O=S(=O)(c1ccc2oc(=S)[nH]c2c1)N1CCOCC1	.	.	.	.	/
CCSCc1nnc(SCC(=O)Nc2cccc(C(C)=O)c2)n1C	.	.	.	.	/
CC(C)CNS(=O)(=O)c1cc(C(=O)OCC(=O)N2CCOCC2)c(Cl)cc1Cl	.	.	.	.	/
CCCc1c(C(=O)N/N=C/c2ccc(OC)c(OCc3ccccc3)c2)nnn1-c1nonc1N	.	/	42.4	.	.
CCCCOc1ccc(S(=O)(=O)N2CCN(c3ccc(N4CCN(CC)CC4)nn3)CC2)cc1	.	.	45.8	.	.
N#Cc1nc(-c2ccco2)oc1NCCN1CCOCC1	.	.	39	.	.
COc1ccc(N2CCN(C(=O)c3cccc(Cn4cc(Cl)cn4)c3)CC2)cc1	.	26	.	.	/
COc1ccc(/C=N/NC(=O)Cc2ccc(Cl)cc2)cc1OC	.	.	.	.	/
O=C(NCC1CC1)c1ccc2c3n(nc2c1)-c1ccccc1CO3	.	.	.	.	/
CC(=O)N1CC(C)Oc2ccc(S(=O)(=O)NC(CC(=O)O)c3ccc(C)cc3C)cc21 (centres undefined)	.	.	.	.	/
O=c1[nH]cnc2nn(-c3ccccc3)nc12	.	.	/	.	/
O=c1oc2cccnc2n1CCS(=O)(=O)c1ccc(F)cc1	.	.	38	.	.

Compound activity deposited in PubChem BioAssay by several laboratories.
